Active and inactive are the calls of the source. No cut-off for these calls is given here.
Tests used:
A549 [1] = test: Induction of mitotic arrest in human A549 cells assessed as increase in mitotic index at > 200 uM measured for 12 hrs by phase contrast microscopic analysis; format: functional, cell-based
A549 [2] = test: Induction of mitotic arrest in human A549 cells assessed as increase in mitotic index at > 50 uM measured for 12 hrs by phase contrast microscopic analysis; format: functional, cell-based
A549 [3] = test: Induction of cell cycle arrest in human A549 cells assessed as accumulation of cells at G2/M phase at 66 uM incubated for 24 hrs by PI staining based flow cytometric analysis; format: functional
Outline: (§1)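 A549 cells were grown 48 h, then given compound or DMSO for 24 h, with nocodazole as control. Cells were fixed in 70% ice-cold ethanol overnight and stained with 30 μg/mL propidium iodide. DNA content was read by flow cytometry, with linear gates for G0/G1, S and G2/M. Mean ± s.d. of 2–3 independent experiments; G2/M versus DMSO tested by Dunnett's test.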

MCF7 [4] = test: Induction of mitotic arrest in human MCF7 cells assessed as increase in mitotic index at > 50 uM measured for 12 hrs by phase contrast microscopic analysis; format: functional, cell-based
A549 [5] = test: Induction of cell cycle arrest in human A549 cells assessed as accumulation of cells at G2/M phase at > 22 uM incubated for 24 hrs by PI staining based flow cytometric analysis; format: functional; outline: as §1
Tubulin (Homo sapiens) [6] = target: T1, Tubulin (Homo sapiens) (UniProt P68371+Q9H4B7+P0DPH7+P68366+Q13509+Q71U36+P04350+Q3ZCM7+P07437+P68363+Q9BQE3+Q6PEY2+Q13885+Q9BVA1+Q9BUF5); test: Destabilization of microtubule network (unknown origin) assessed as decrease in catastrophes frequency measured for 30 min by differential interference contrast microscopic analysis
Tubulin (Homo sapiens) [7] = target: T1, Tubulin (Homo sapiens); test: Destabilization of microtubule network (unknown origin) assessed as reduction in microtubule growth rate measured for 30 min by differential interference contrast microscopic analysis
HeLa [8] = test: Induction of mitotic arrest in human HeLa cells assessed as increase in mitotic index at > 50 uM measured for 12 hrs by phase contrast microscopic analysis; format: functional, cell-based
A549 [9] = test: Induction of cell cycle arrest in human A549 cells assessed as accumulation of cells at G2/M phase incubated for 24 hrs by PI staining based flow cytometry analysis; format: functional; settings: for IC50: A549, 24 h; outline: as §1
HeLa [10] = test: Induction of mitotic arrest in human HeLa cells assessed as increase in mitotic index at > 200 uM measured for 12 hrs by phase contrast microscopic analysis; format: functional, cell-based
A549 [11] = test: Cytotoxicity against human A549 cells assessed as reduction in cell proliferation incubated for 72 hrs by MTT assay; format: toxicity, cell-based; settings: a549, 72 h
Outline: (§2)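 Cells were seeded at 2500 per well in DMEM/F12 and left 24 h at 37 °C in 5% CO2 before treatment. Compounds came from DMSO stocks and were given at final 100–0.045 μM, eight dilutions, in triplicate, for 72 h. MTT (up to 0.5 mg/mL) was then added for 1.5 h and formazan dissolved in DMSO was read at 565 nm. Signal was normalized to untreated cells and IC50 calculated.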

MCF7 [12] = test: Induction of mitotic arrest in human MCF7 cells assessed as increase in mitotic index at > 200 uM measured for 12 hrs by phase contrast microscopic analysis; format: functional, cell-based
Tubulin (Bos taurus) [13] = test: Destabilization of microtubule network of purified bovine brain tubulin in vitro assessed as decrease in catastrophes frequency at 25 uM measured for 30 min by differential interference contrast microscopic analysis
A549 [14] = test: Induction of cell cycle arrest in human A549 cells assessed as accumulation of cells at S phase incubated for 24 hrs by PI staining based flow cytometry analysis; format: functional; settings: dose <= 64.0 µM; outline: as §1
A549 [15] = test: Induction of cell cycle arrest in human A549 cells assessed as accumulation of cells at G0/G1 phase incubated for 24 hrs by PI staining based flow cytometry analysis; format: functional; settings: dose <= 64.0 µM; outline: as §1
Tubulin (Bos taurus) [16] = test: Destabilization of microtubule network of purified bovine brain tubulin in vitro assessed as decrease in microtubule growth rate at 25 uM measured for 30 min by differential interference contrast microscopic analysis relative to control; set-up: scale not given: the % may be the effect or the level left
[17] = Cytotoxicity against HEK293T cells assessed as reduction in cell proliferation incubated for 72 hrs by MTT assay; format: toxicity, cell-based, HEK293; settings: human; outline: as §2
Tubulin (Bos taurus) [18] = test: Displacement of CPZ from tubulin (bovine brain) assessed as decrease in fluorescence intensity incubated for 1 hr by fluorescence based analysis; settings: dose 100.0 µM
A549 [19] = test: Induction of cell cycle arrest in human A549 cells assessed as accumulation of cells at G2/M phase at 116 uM incubated for 24 hrs by PI staining based flow cytometric analysis; format: functional; outline: as §1
A549 [20] = test: Induction of cell cycle arrest in human A549 cells assessed as accumulation of cells at G2/M phase at 200 uM incubated for 24 hrs by PI staining based flow cytometric analysis; format: functional; outline: as §1
Tubulin (Homo sapiens) [21] = target: T1, Tubulin (Homo sapiens); test: Destabilization of microtubule network (unknown origin) assessed as effect on microtubule growth rate measured for 30 min by differential interference contrast microscopic analysis
A549 [22] = test: Induction of cell cycle arrest in human A549 cells assessed as accumulation of cells at G2/M phase up to 200 uM incubated for 24 hrs by PI staining based flow cytometric analysis; format: functional; outline: as §1

## O=C1CC[C@@H]2C[C@H](c3ccccc3)c3ccccc3N12 (racemic)
A549 [1]
  Activity: Active
A549 [2]
  Activity: Active
A549 [3]
  Activity: Active
MCF7 [4]
  Activity: Active
A549 [5]
  Activity: Active
Tubulin (Homo sapiens) [6]
  Activity: Active
Tubulin (Homo sapiens) [7]
  Activity: Active
HeLa [8]
  Activity: Active
A549 [9]
  IC50: 22 µM
HeLa [10]
  Activity: Active
A549 [11]
  Activity: Toxic
MCF7 [12]
  Activity: Active

## O=C1CC[C@@H]2C[C@H](c3cccc(O)c3)c3ccccc3N12 (racemic)
Tubulin (Bos taurus) [13]
  Activity: Active
A549 [14]
  Activity: Dose-dependent-effect
A549 [15]
  Activity: Dose-dependent-effect
Tubulin (Bos taurus) [16]
  Activity: > 50%
[17]
  IC50 at 72 h: 4.1 µM
Tubulin (Bos taurus) [18]
  Activity: Active
A549 [9]
  IC50: 5.9 µM
A549 [9]; dose <= 64.0 µM
  Activity: Dose-dependent-effect

## O=C1CCC(/C=C/c2ccccc2)N1c1ccccc1 (racemic)
A549 [1]
  Activity: Active
A549 [19]
  Activity: Active
Tubulin (Homo sapiens) [6]
  Activity: Active
Tubulin (Homo sapiens) [7]
  Activity: Active
A549 [9]
  IC50: 82 µM
HeLa [10]
  Activity: Active
A549 [11]
  Activity: Toxic
A549 [20]
  Activity: Active
MCF7 [12]
  Activity: Active

## CC(C)(C)c1ccc(N2C(=O)CCC2/C=C/c2ccccc2)cc1 (racemic)
Tubulin (Homo sapiens) [21]
  Activity: No effect

## COc1cc(N2C(=O)CCC2c2ccc(Br)cc2)cc(OC)c1OC (racemic)
Tubulin (Homo sapiens) [6]
  Activity: inactive
Tubulin (Homo sapiens) [21]
  Activity: No effect

## COc1ccc(C2CCC(=O)N2c2cc(OC)c(OC)c(OC)c2)cc1OC (racemic)
Tubulin (Homo sapiens) [6]
  Activity: inactive
Tubulin (Homo sapiens) [21]
  Activity: No effect

## COc1ccc(C2CCC(=O)N2c2cccc3[nH]ccc23)cc1OC (racemic)
Tubulin (Homo sapiens) [21]
  Activity: No effect

## COc1ccc(N2C(=O)CCC2/C=C/c2ccc(C)cc2)cc1OC (racemic)
A549 [22]
  Activity: inactive
Tubulin (Homo sapiens) [21]
  Activity: Active

## COc1ccc(N2C(=O)CCC2c2ccc(OC)c(OC)c2)cc1 (racemic)
Tubulin (Homo sapiens) [21]
  Activity: Active

## Cc1ccc(/C=C/C2CCC(=O)N2c2ccccc2)cc1 (racemic)
A549 [22]
  Activity: inactive
Tubulin (Homo sapiens) [21]
  Activity: Active

## Cc1ccc([C@H]2C[C@H]3CCC(=O)N3c3ccccc32)cc1 (racemic)
A549 [3]
  Activity: inactive
Tubulin (Homo sapiens) [21]
  Activity: Active

## Cc1ccccc1C1CCC(=O)N1c1ccc([N+](=O)[O-])cc1 (racemic)
Tubulin (Homo sapiens) [21]
  Activity: No effect

## O=C1CCC(c2c3ccccc3cc3ccccc23)N1c1ccc(C(F)(F)F)cc1 (racemic)
Tubulin (Homo sapiens) [21]
  Activity: No effect
